Assay outcomes: PubChem, Broad Institute
MITF TRPM1 HTS: activators of MITF-driven TRPM1 promoter activity in SK-MEL-5 cells; 300,000 tested, 0.75% active; AID 588334; activation, % at 12.5 µM; SK-MEL-5 TRPM1-promoter luciferase, 24 h; % of positive control, neutral wells = 0;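 active means mean activation of at least 80% with every replicate also reaching 80%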;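 further: 0% = neutral control wells and 100% = parthenolide positive control wells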
SR-BI DiI inh: mouse SR-BI HDL lipid transfer inhibition. Q61009. ldlA[mSR-BI] CHO cells, DiI-HDL uptake fluorescence, 3 h. inhibition, % at 12.5 µM. 320,000 tested, 0.96% active. AID 488896;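 active means mean replicate inhibition of at least 70% and a set share of replicates each scoring 70 or more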;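 further: 0% = median of neutral control wells and 100% = median of positive control wells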
Target sequence (Q61009 whole entry, looked up): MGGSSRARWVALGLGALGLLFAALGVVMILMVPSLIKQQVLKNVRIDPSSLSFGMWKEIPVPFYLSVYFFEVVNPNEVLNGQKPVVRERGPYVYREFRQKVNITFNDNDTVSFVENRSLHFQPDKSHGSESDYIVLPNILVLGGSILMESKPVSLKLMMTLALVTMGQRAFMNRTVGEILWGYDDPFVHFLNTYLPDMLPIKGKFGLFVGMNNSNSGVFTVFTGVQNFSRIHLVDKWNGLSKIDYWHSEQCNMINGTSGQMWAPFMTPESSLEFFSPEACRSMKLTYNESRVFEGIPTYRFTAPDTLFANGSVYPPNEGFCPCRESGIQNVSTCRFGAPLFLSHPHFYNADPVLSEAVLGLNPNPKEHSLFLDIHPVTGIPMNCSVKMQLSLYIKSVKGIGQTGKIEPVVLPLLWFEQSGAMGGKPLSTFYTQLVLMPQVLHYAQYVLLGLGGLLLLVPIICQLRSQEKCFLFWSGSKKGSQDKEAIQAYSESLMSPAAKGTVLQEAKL
HSF1 activator: increases HSF-1 driven luciferase reporter signal; NIH3T3-HGL HSF-1 luciferase reporter, MG132, 8 h; 100% = twice DMSO control signal; activation, % at 9 µM; 300,000 tested, 1.7% active;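 active means mean replicate activation of at least 50% with a set share of replicates each reaching 50%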;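 further: 0% = median of the neutral control wells and 100% = twice that signal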
Wnt bcat act: activates Wnt/beta-catenin signaling in a reporter cell assay; activator, plate reader; activation, % at 9.35 µM; 300,000 tested, 1.2% active; AID 743398; in the data active means activation above about 30%, passing the limit was not always enough;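 further: 0% = neutral control wells and 100% = positive control wells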
SR-BI uptake up: SR-BI HDL lipid transfer activation | CHO ldlA[mSR-BI] cells, DiI-HDL uptake fluorescence, 3 h; 100 = double the neutral-control signal | activation, % at 12.5 µM | 320,000 tested, 0.096% active | AID 504775;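 active means mean replicate activation of at least 60% and every replicate at or above 60%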;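 further: 0% = median plate neutral-control signal and 100% = twice that signal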
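Material: SR-BI-overexpressing, LDLR-lacking CHO cells | Dosing: Single compound concentration, delivered by pin transfer | Probe or stimulus: Labelled HDL, 10 µg/mL | Signal: Bottom-read cell fluorescence after medium removal, ex 550/em 595 nm | Schedule: 3 h, 37 °C | Evaluation: HDL uptake via cellular fluorescence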
* hit, by the source's call; ? = inconclusive; nt = not tested or not shown. A selection: hits, their analogues and other compounds. The true share with any hit is near 3.6%.

SMILES	MITF TRPM1 HTS	SR-BI DiI inh	HSF1 activator	Wnt bcat act	SR-BI uptake up
O=C1c2cccc3cccc(c23)C(=O)N1CCN1CCN(CC(O)COCc2ccc(Cl)cc2)CC1 (configuration not stated)	4.4	48.0	73.5*	-4.4	-48.0
NC(=S)NN=C1c2cc(S(=O)(=O)N3CCOCC3)ccc2-c2ccc(S(=O)(=O)N3CCOCC3)cc21	15.8	24.4	10.9	-2.3	-24.4
O=C1C(Nc2ccccc2)=C2CCCC=C2N1c1ccccc1	35.0	78.8*	42.0	1.5	-78.8
Cc1cccc(-c2nsc(SCC(=O)N3CCCC3)n2)c1	88.8*	19.5	40.5	29.1	-19.5
COCCNc1nc(-c2cc(F)ccc2C)c2sc(-c3ccccc3)cc2n1	nt	nt	nt	-1.1	nt
COc1ccc(-c2ccc(C(=O)O)o2)c([N+](=O)[O-])c1	-4.1	-18.7	-0.3	-9.6	18.7
COC(=O)C1=C(C)N(Cc2ccc(F)cc2)C(=S)NC1c1cccc(OC)c1 (configuration not stated)	nt	nt	nt	-5.7	nt
S=C(Nc1ccccc1)Nc1ccc2cn[nH]c2c1	37.6	nt	1.1	32.6*	nt
CN1CCN(/N=C/c2ccc(Cl)c(Cl)c2)CC1	88.0*	-32.7	-8.2	nt	32.7
N/C(=N\OC(=O)C(c1ccccc1)c1ccccc1)c1ccccn1	4.6	-9.2	72.6*	nt	9.2
CC(=Nc1ccc(Br)cc1)c1sc2ccccc2c1O	62.1	nt	59.8*	-1.4	nt
O=C(Nc1ccc(N2CCN(C(=O)c3ccccc3)CC2)cc1)c1ccc(Br)o1	5.7	45.9	10.2	nt	-45.9
N#Cc1c(NC(=S)NC(=O)c2ccccc2)sc2c1CCN(CCc1ccccc1)C2	nt	nt	12.1	nt	nt
COC(=O)c1ccc2nc(C3CCCCC3)c(Cc3ccccc3OC)n2c1	nt	nt	nt	2.2	nt
CCCCn1nnnc1C(c1cc2ccccc2o1)N1CCN(CC(=O)NC(C)C)CC1 (configuration not stated)	nt	nt	nt	-0.5	nt
C[C@H](CO)NC(=O)c1[nH]cnc1C(=O)Nc1cccc(Cl)c1	nt	nt	nt	-1.1	nt
CCOC(=O)[C@H](C)N1[C@H](C)[C@H](c2ccccc2)Oc2ccc(Cl)cc2S1(=O)=O	0.6	nt	nt	-0.8	nt
Fc1ccc(OCc2nc(-c3ccc(Br)o3)no2)c(F)c1	39.4	-3.4	17.0	0.7	3.4
Cc1sc2ncnc(SCC(=O)N3c4ccccc4Sc4ccc(Cl)cc43)c2c1C	-0.2	-35.8	5.1	-1.5	35.8
COc1ccc(-c2cc3onc(-c4c(Cl)cccc4Cl)c3c(=O)n2C)cc1	19.9	5.4	nt	6.3	-5.4
N#Cc1cc(C(=O)c2cc(Cl)ccc2O)cn(-c2ccccc2)c1=O	11.5	-75.6	16.2	-1.1	75.6*
O=C(c1ccccn1)N(Cc1ccco1)C1(C(=O)Nc2ccc(Br)cc2)CCCCC1	nt	nt	nt	3.1	nt
CCCOC1CCCN(C(=O)CCc2nnc(CCCCc3ccccc3)o2)C1 (configuration not stated)	nt	4.2	55.6*	0.8	-4.2
CC(C)c1ccc(/C=N/N2CCCCC2)cc1	97.8*	-11.9	-15.3	45.4*	11.9
COc1ccc(C(=O)NC2=NCCS2)cc1S(=O)(=O)N1CCOCC1	nt	nt	nt	0.6	nt
SMILES	MITF TRPM1 HTS	SR-BI DiI inh	HSF1 activator	Wnt bcat act	SR-BI uptake up
COC(=O)c1cc2c(c3c4ccccc4n(S(=O)(=O)c4ccc(C)cc4)c13)C(=O)N(CC(C)C)C2	nt	nt	nt	-3.4	nt
COc1ccc(NC(=O)c2ccc3c(c2)OCCO3)cc1OC	75.3	27.8	17.9	16.7	-27.8
CCN1C(=O)[C@H]2[C@@H](c3ccc(C(F)(F)F)cc3)N[C@]3(CCCN(Cc4ccc(C)cc4)C3=O)[C@H]2C1=O	nt	nt	nt	-0.2	nt
COc1cc(-c2cc3nc(NCc4ccco4)ccn3n2)cc(OC)c1OC	nt	nt	nt	3.9	nt
COc1ccc(NC(=O)CCOc2ccccc2)cc1	112.3*	7.0	13.2	nt	-7.0
O=C(Nc1cccc([N+](=O)[O-])c1)c1ccc2c(c1)OCCO2	61.7	14.1	24.3	47.3*	-14.1
CC(C)c1[nH]nc2c1C(c1ccco1)C(C#N)=C(N)O2 (configuration not stated)	-2.1	-21.2	55.4*	-1.4	21.2
Cc1cc2nc(-c3ccccc3)c(Cc3cccc(Cl)c3)n2c(C)c1Br	nt	nt	nt	2.7	nt
O=c1c2ccccc2oc2c1ccc1ccccc12	90.2*	10.4	nt	nt	-10.4
Clc1ccccc1C=NNc1ccccn1	35.0	-18.0	nt	39.2*	18.0
Cc1ccccc1Oc1nc2c(C)cccn2c(=O)c1/C=C(\C#N)C(=O)Nc1c(C)n(C)n(-c2ccccc2)c1=O	-42.8	26.6	136.6*	-2.8	-26.6
Cc1ccc2cc(C#N)c(SCC(=O)N3CCCC3)nc2c1	66.9	nt	-17.5	32.8*	nt
CN(C(=O)c1ccc(NC(=O)Cc2cccc(NC(=O)C3CCCN(C(=O)C4CCCC4)C3)c2)cc1)C1CCCC1 (configuration not stated)	-10.8	51.7	nt	-1.5	-51.7
COc1ccc(-c2sc3ccc(OC)cc3c2C#Cc2cncn2C)cc1	10.6	?	nt	1.1	-72.0
COc1ccc2sc(NC(C)=O)nc2c1	54.5	-5.5	27.5	48.0*	5.5
O=C(O)C1C2OC3C(OC(=O)C31)C2Br (configuration not stated)	4.3	-17.2	nt	-5.0	17.2
Cc1ccc2c(c1)N(C(=O)c1ccco1)C(C)(C)c1ssc(=S)c1-2	-5.5	93.9*	47.7	nt	-93.9
Cc1cc(Nc2ccc(OC(F)F)cc2)cc(=O)n1-c1ccc(OC(F)F)cc1	nt	nt	nt	3.8	nt
COc1cc(CN2CCN(C(=O)c3ccc(-c4ccccc4)cc3)CC2)cc(OC)c1OC	-5.5	83.7*	-13.1	-1.3	-83.7
CCC(N=c1cc(-c2ccc(OC)cc2)oc2ccc(C)cc12)C(=O)O (configuration not stated)	53.4	-36.1	58.7*	47.4*	36.1
COc1cccc(C(O)c2nc(-c3cccc(F)c3)cs2)c1 (configuration not stated)	nt	nt	nt	-0.9	nt
Cc1ccc2nc(NC(=O)Cc3cccs3)sc2c1	47.3	9.0	45.4	nt	-9.0
O=C(Nc1ccc(N2CCCC2)cc1)c1ccc(Br)o1	84.1*	39.0	5.3	nt	-39.0
COc1ccc(NC(=O)CCCCC#Cc2ccccc2)cc1	6.1	-1.9	13.5	1.3	1.9
O=C(NC1CCCC1)C(c1ccc(F)cc1)N1CCC(O)(c2ccc(Cl)cc2)CC1 (configuration not stated)	nt	nt	nt	3.0	nt
COC(=O)c1cccc(C(=O)N2CCCC(C(=O)c3ccccc3OC)C2)c1 (configuration not stated)	6.4	3.1	58.6*	1.3	-3.1
COc1cccc(NC2SC(=O)N(c3ccccc3)C2=O)c1 (configuration not stated)	nt	-8.8	59.5*	25.2	8.8
Cc1ccc2nc(SCC(=O)Nc3cccc(S(N)(=O)=O)c3)[nH]c2c1	1.1	nt	-6.1	1.9	nt
COCC(=O)Nc1nc2ccccc2s1	17.6	-29.2	-1.6	19.0	29.2
